High-throughput results deposited in PubChem BioAssay by several laboratories.
TAG inh – inhibitors of triacylglycerol accumulation, primary screen, cell-based, uHTS, fluorescence, H9c2; H9c2 cells, Nile Red lipid (TAG) fluorescence; cells loaded with 200 µM oleic acid; inhibition, % at 12.5 µM; 0.66% of 230,000 active; AID 651582, 2012;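 active = pattern-corrected inhibition of lipid staining of at least 50% with the nuclear-stain viability signal not falling by more than 50%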;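 note: 0% = DMSO wells and 100% = triacsin C control wells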
CSC inhib – cancer stem cell viability inhibitors, primary screen, luminescence | inhibition, % at 7.5 µM | cancer stem cell-like cells viability | 1.1% of 300,000 active; in the data active = inhibition above about 75%; inconclusive = no clear call, values can overlap the other calls; tested in HMLE shEcad cells
Bfl-1 A1 inh – caspase 3/7 activation in MEF A1-2A-BIM cells, primary screen, A1 inhibitor project, cell-based, luminescence, HTS; Caspase-Glo 3/7 luminescence, 3 h; percent of clofoctol response, vehicle zero; 0.066% of 330,000 active; caspase activation, % (test concentration not listed); AID 2462, 2010;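 active = over half of replicate activation scores above 10%, or exactly half above 10 with the replicate mean above 10; inconclusive = replicate mean below 10 yet half the replicates above 10; inactive = over half of replicates below 10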
T cruzi repl – inhibitors of intracellular T. cruzi growth, primary screen, luminescence, NIH3T3 host cells; T. cruzi beta-gal in NIH3T3, 90 h; 1.4% of 300,000 active; inhibition, % (test concentration not listed);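 active = mean inhibition across valid replicates above about 55%, limit read from the data; inconclusive = mean below that limit but half or more replicates reach it; inactive = mean below it, under half of replicates reach it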;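 note: signal also drops with host cell toxicity which is not excluded here; 0% = plate median of DMSO wells and 100% = zero luminescence signal; higher percent means less beta-gal luminescence so fewer parasites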
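System: Mouse NIH/3T3 fibroblasts infected with β-gal-expressing T. cruzi Tulahuen C4 | Quantity: NIH/3T3 cells, 5,000 per well | Reagent: 5000 reporter trypomastigotes per well | Dosing: Compound pinned at 50 nL/well, DMSO | Schedule: 3 h host attachment, then at least 90 h co-culture | Detection: GalScreen luminescence, 60 min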
Calb FLC – C. albicans growth inhibition with fluconazole, primary screen, CaCi-2 strain, Alamar Blue fluorescence. C. albicans CaCi-2 + fluconazole, 48 h. 0.57% of 300,000 active. growth inhibition, % (test concentration not listed);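 active = growth inhibition above about 58% in most replicates, limit read from the data, passing the limit was not always enough; inconclusive = exactly half the replicates above a set limit; inactive = most replicates below a set limit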;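 note: all wells also contain fluconazole at 8 µg/ml as a sub-toxic cotreatment; 0% = median of DMSO wells and 100% = median of geldanamycin control wells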
Beta cell apopt – inhibitors of cytokine-induced beta cell apoptosis, primary screen, luminescence. INS-1E cytokine-induced death, ATP luminescence, 48 h; percent of positive-control rescue, neutral wells zero. protection from apoptosis, % (concentration not given with the values). 0.8% of 300,000 active. AID 435005, 2010;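 active = Every replicate reaches about 75%, or at least half do and their mean reaches it too, limit read from the data; inconclusive = At least half of replicates reach the limit but their mean does not; inactive = Under half of replicates reach the limit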;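 note: 0% = cytokine-treated negative control wells and 100% = positive control rescue; higher means more ATP so stronger rescue from cytokine killing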
Numbers without * were called inactive; ? = inconclusive; . = no result given. Rows were chosen to be rich in hits. Some 3.1% of all compounds tested hit in one or more screens of this group.

SMILES	TAG inh	CSC inhib	Bfl-1 A1 inh	T cruzi repl	Calb FLC	Beta cell apopt
COc1ccc(Sc2nc(-c3ccccn3)ncc2OC)cc1	6.3	-7.2	0.3	62.6*	2.3	89.5*
NC(=O)c1ccc(NC(=O)COC(=O)c2ccc(Br)o2)cc1	0.6	.	-0.1	.	.	-4.4
COc1ccc(C(=O)OCC(=O)N2c3ccccc3CC2C)cc1S(=O)(=O)N1CCOCC1 (stereo unspecified)	1.5	.	.	.	.	.
O=C(CN1CCC(NC(=O)Nc2ccc(F)cc2)CC1)Nc1ccccc1[N+](=O)[O-]	.	1.5	-0.5	17.8	14.7	2.5
O=C(c1cc2n(n1)C(C(F)(F)F)CC(c1ccco1)N2)N1CCN(c2ccccn2)CC1 (stereo unspecified)	.	37.6	0.1	6.7	?	-7.3
COc1ccc2sc(N(CCCN(C)C)C(=O)c3ccc(S(=O)(=O)N(C)Cc4ccccc4)cc3)nc2c1	13.9	-7.3	0.3	55.2*	-12.3	.
CCCCNC(=O)C1CC(=O)N(CCc2ccccc2)C1 (stereo unspecified)	13.6	-32.3	-0.1	-8.5	2.4	2.6
CCCNC(=O)c1onc(CSc2ccc(Cl)cc2)c1C(=O)NCCC(C)C	-3.4	93.1*	0.0	33.1	-1.5	3.7
CCOc1ccc(OCC(=O)c2c(O)c3ccccc3oc2=O)cc1	10.4	9.1	-0.4	-3.5	1.6	-3.3
CC(C)(C)c1ccc(CN2C3=NCCCN3c3ccccc32)cc1	-20.4	31.4	-0.6	68.7*	-2.3	40.6
Cc1cc2nn(-c3cccc4ccccc34)nc2cc1N	28.1	-5.7	0.1	-2.9	-12.1	19.5
Cc1cc(C(=O)N/N=C/c2ccc([N+](=O)[O-])s2)n[nH]1	-5.4	.	-0.6	57.0*	5.0	.
C(=C\c1nccc2c1[nH]c1ccccc12)/c1ccccc1	.	69.7	-0.6	19.1	39.8	12.7
Cn1c(SCC(=O)N/N=C/c2ccc([N+](=O)[O-])s2)nnc1-c1ccc(Cl)cc1	.	59.1	-0.3	50.8	0.8	88.8*
O=C(Nc1ccc(Br)c(C(F)(F)F)c1)c1ccc(C(F)(F)F)cc1	6.7	110.1*	-0.3	46.7	-6.7	74.1*
Cc1ccc(C(=O)N/N=C/c2c(O)ccc3ccccc23)cn1	.	80.7*	0.3	66.9*	88.8*	.
COc1cccc(/C=C/C(=C2/C(=O)N(c3ccccc3)N=C2C)c2ccc(Br)cc2)c1OC	.	75.5*	-0.9	-13.3	?	.
O=C(CC(Sc1ccc(Br)cc1)C(=O)O)c1ccc(F)cc1 (stereo unspecified)	.	.	0.7	72.6*	3.4	.
Cc1c(N2C(=O)/C(=C\c3ccccc3O)SC2=S)c(=O)n(-c2ccccc2)n1C	12.5	13.7	-0.2	-6.6	1.6	-18.3
O=c1oc2ccccc2c2c1C(c1ccc(Cl)cc1)Nc1ccc3ccccc3c1-2 (stereo unspecified)	26.2	14.1	0.7	35.1	-1.9	0.4
CCO[C@H]1c2c(ccc3ccc(=O)oc23)OC(C)(C)[C@H]1O	-10.9	-13.4	-0.8	.	.	2.2
O=C(Nc1ccc(Br)cc1)Nc1cnccn1	-7.8	.	.	8.8	-1.1	.
O=[N+]([O-])c1ccccc1N/N=C\c1ccccc1Cl	10.4	-9.4	0.7	-7.2	3.2	8.3
COc1cccc(NC(=O)Nc2ccc(C)c(Cl)c2)c1	-5.4	16.3	-1.3	60.7*	-32.3	11.6
CC(C)(C)c1cc(C(c2cccnc2)N2CCN(CCO)CC2)cc(C(C)(C)C)c1O (stereo unspecified)	.	195.5*	25.4*	60.6*	6.7	8.8
SMILES	TAG inh	CSC inhib	Bfl-1 A1 inh	T cruzi repl	Calb FLC	Beta cell apopt
COc1cccc(NC(=O)CCCCCn2nnc3ccccc3c2=O)c1	.	-4.4	-0.2	4.8	-2.4	1.7
O=C(Nc1ccc(OC(F)(F)F)cc1)N1CCN(c2ccnc3cc(Cl)ccc23)CC1	4.3	63.6	-0.4	63.7*	34.6	68.5
c1ccc(Nc2ccc3c4c(cccc24)CC3)cc1	-61.3	11.8	1.8	64.5*	12.0	2.0
Cn1nc(-c2ccc(Cl)cc2)c2cc(C(=O)NCCCN3CCOCC3)sc21	21.1	79.5*	0.1	-1.2	15.2	12.1
O=C(NCC(c1ccc(F)cc1)N1CCOCC1)c1ccco1 (stereo unspecified)	-12.1	-11.3	0.3	1.4	0.2	-2.8
N#Cc1c(N2CCOCC2)nc(N2CCCCC2)c2c1CCN(C1CCCCC1)C2	.	2.2	0.4	70.7*	5.7	5.2
C=CCN1C(=O)C2(OCCCO2)c2cc(C)ccc21	-8.2	4.1	-0.2	1.2	-3.5	8.2
N#CCSc1ccccc1NC(=O)COC(=O)Cc1c[nH]c2ccccc12	-5.6	.	.	.	.	.
COc1ccc(NC(=O)CCC(=O)N/N=C/c2ccc([N+](=O)[O-])s2)cc1	.	.	-0.6	50.1	-3.6	30.3
O=C(/C=C/c1cccc([N+](=O)[O-])c1)NCc1cccnc1	-20.3	.	0.6	4.8	-0.2	-4.1
Cc1ccc(C(CC(=O)O)NC(=O)CCNC(=O)c2ccco2)cc1 (stereo unspecified)	4.3	.	.	.	.	.
CC(C)N(C(=O)[C@H]1C[C@H](CC(=O)NCc2ccco2)C(=O)N2CCc3c([nH]c4ccc(Cl)cc34)[C@]12C)C(C)C	32.6	.	.	.	.	.
COc1ccc(C(=O)Nc2ccc(OCC(F)(F)C(F)F)c(C(F)(F)F)c2)cc1OC	36.0	92.3*	-0.8	47.6	-0.1	10.7
Cc1ccc(-c2c[n+](CC(=O)c3ccc(Br)cc3)c3n2CCCCC3)cc1	-12.0	-8.4	-0.4	73.6*	23.6	57.2
CCn1cc(C(=O)NCc2ccco2)c(=O)c2cc(S(=O)(=O)N3CCCCCC3)ccc21	.	34.1	0.7	-19.9	6.9	16.6
CN(C)CCCNc1c2ccccc2nc2ccccc12	.	130.8*	0.8	67.7*	20.7	108.7*
O=C(N1CCN(c2ccccn2)CC1)N1c2ccccc2Sc2ccccc21	57.6*	72.7	1.8	20.0	22.8	11.6
COc1cccc(-c2cc(C(=O)N3CCN(C(c4ccccc4)c4ccccc4)CC3)no2)c1	.	53.7	-0.1	68.3*	2.4	39.8
COc1cc(C)c(C(=O)CC(=O)c2c(C)cc(OC)cc2C)c(C)c1	7.3	132.1*	-0.1	66.2*	-1.6	75.0*
COc1cccc(-c2sc3ccccc3c2-c2ccc(OCCN3CCCC3)cc2)c1	14.5	103.9*	-0.1	.	.	4.8
CC1CN(C(=O)COC(=O)c2ccc(C#N)cc2)CC(C)O1 (stereo unspecified)	.	.	-0.2	-4.2	-2.2	-7.2
Cc1cc(C)n(CC(=O)N/N=C/c2ccc([N+](=O)[O-])s2)n1	.	-5.7	-0.2	58.7*	35.9	-15.3
